Assay results of several laboratories.
Protocols differ between the studies behind these lines.
OPRD1: Delta-type opioid receptor (OPRD1, Homo sapiens, UniProt P41143)
CA2: Carbonic anhydrase 2 (CA2, Homo sapiens, UniProt P00918)

Compound | target | observed | mode | technique | notes | endpoint | result
COC(=O)c1cc(N(C)C(=O)c2ccn3ncc(-c4ccc(C(=O)O)cc4)c3c2)ccc1Cl | Receptor tyrosine-protein kinase erbB-2 (ERBB2, Homo sapiens, UniProt P04626) | enzyme activity | inhibitor | – | – | IC50 | > 30000 nM
CS(=O)(=O)c1ccc(C(=O)N[C@H]2CC[C@@]3(O)[C@H]4Cc5ccc(O)c6c5[C@@]3(CCN4CC3CC3)[C@H]2O6)s1 | OPRD1 | ligand displacement | – | radioligand | cell membranes | Ki | 27 nM
O=C1CCc2ccccc2O1 | Carbonic anhydrase (Vibrio cholerae serotype O1, UniProt Q9KMP6) | enzyme activity | inhibitor | stopped-flow | – | Ki | 8900 nM
COc1ccc(S(=O)(=O)Oc2ccc(C=NNC(=O)c3ccc(F)cc3)cc2OC)cc1 | CA2 | enzyme activity | inhibitor | absorbance | – | IC50 | 23.2 nM
O=C(N[C@H]1CC[C@@]2(O)[C@H]3Cc4ccc(O)c5c4[C@@]2(CCN3CC2CC2)[C@H]1O5)c1ccc(F)s1 | OPRD1 | ligand displacement | – | radioligand | cell membranes | Ki | 31.4 nM
COc1ccc(S(=O)(=O)Oc2cc(OC)ccc2C=NNC(=O)c2ccc(F)cc2)cc1 | CA2 | enzyme activity | inhibitor | absorbance | – | IC50 | 141 nM
CNC(=O)c1ccc(-c2cnn3ccc(C(=O)N(C)c4ccc(Cl)c(C(=O)OC)c4)cc23)cc1 | Tyrosine-protein kinase ABL1 (ABL1, Homo sapiens, UniProt P00519) | enzyme activity | inhibitor | – | – | IC50 | > 30000 nM
COc1ccc2[nH]c(C)c(CC[N+](C)(C)C)c2c1 | 5-hydroxytryptamine receptor 3A (HTR3A, Homo sapiens, UniProt P46098) | ligand displacement | – | radioligand | – | Ki | ~2600 nM
